{
  "source": "ChEMBL document CHEMBL1250445",
  "about": "“Fluorogenic probes for monitoring peptide binding to class II MHC proteins in living cells” (Nat Chem Biol, 2007)",
  "format_in_all_cases": "cell-based",
  "key": {"[1]": {"biological_target": "T1, HLA class II histocompatibility antigen, DRB1-15 beta chain (Homo sapiens, UniProt P01903+P01911, A100R/D57E/F55L/F60I/F76Y/I96L/L162R/M171V/P40L/Q125E/R42F/V115G/Y59C)", "assay": "Displacement of biotin-HA from recombinant soluble HLA-DR1 expressed in […] by ELISA"}, "[2]": {"biological_target": "T1, HLA class II histocompatibility antigen, DRB1-15 beta chain", "assay": "Displacement of biotin-HA from recombinant soluble HLA-DR1 expressed in human T2 cells at acidic pH by ELISA"}, "[3]": {"biological_target": "HLA class II histocompatibility antigen, DRB1-15 beta chain (Homo sapiens) (UniProt P01911)", "assay": "Binding affinity to recombinant soluble HLA-DR1 expressed in human T2 cells assessed as increase in fluorescence lifetime at 1 uM by fluorescence lifetime imaging microscopy"}, "[4]": {"biological_target": "HLA class II histocompatibility antigen, DRB1-15 beta chain (Homo sapiens) (UniProt P01911)", "assay": "Binding affinity to recombinant soluble HLA-DR1 expressed in […] assessed as fluorescence lifetime by fluorescence lifetime imaging microscopy"}, "[5]": {"biological_target": "HLA class II histocompatibility antigen, DRB1-15 beta chain (Homo sapiens) (UniProt P01911)", "assay": "Binding affinity to recombinant soluble HLA-DR1 expressed in […] assessed as relative fluorescence intensity by fluorescence spectral assay"}, "[6]": {"biological_target": "HLA class II histocompatibility antigen, DRB1-15 beta chain (Homo sapiens) (UniProt P01911)", "assay": "Activation of HLA-DR1 positive B cells assessed as IL2 secretion", "procedure,_shortened": "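HLA-DR1-positive B cells were pulsed with peptide and used as antigen-presenting cells for the HLA-DR1-restricted, HA-specific HA1.7 T cell hybridoma. Activation was read as IL-2 secretion in a thymidine incorporation bioassay, in c.p.m. Triplicate measurements, with SD shown.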"}},
  "note": "pIC50: −log10 of the molar value. Activity calls are given as the source filed them. The calls are words filed in the database; no cut-off is given here. *1 amine or outer side, *2 acyl side, *3 side chain or, on linkers, in order; H or OH if unused. Where a SMILES comes first, the peptide text is derived from it. [ ]: non-standard residue; d: D form. The star is where a group is joined. X1 = CN(C)c1ccc2c(c1)C(=O)N(C[C@H](N[*:1])C(=O)[*:2])C2=O; X2 = CN(C)c1ccc2cc(C(=O)O)c(C(=O)*)cc2c1; X3 = CN(C)c1ccc(CC(=O)*)c(C(=O)O)c1; Dap = NC[C@H](N)C(=O)O",
  "data": [
    {"smiles": "C[C@@H](O)[C@H](NC(=O)[C@H](CCC(=O)O)NC(=O)[C@@H](N)CN1C(=O)c2ccc(N(C)C)cc2C1=O)C(=O)N[C@@H](CC(=O)O)C(=O)N[C@@H](CCCCN)C(=O)N[C@@H](CC(=O)O)C(=O)N[C@@H](CCCCN)C(=O)N[C@@H](CO)C(=O)N[C@@H](CCCN=C(N)N)C(=O)O", "note": "(H-[X1]ETDKDKSR-OH)", "values": [
      {"measurement": "pIC50", "setting": "[1]", "value": "< 5.00"}
    ]},
    {"smiles": "CN(C)c1ccc2c(c1)C(=O)N(C[C@H](NC(=O)OCC1c3ccccc3-c3ccccc31)C(=O)O)C2=O", "values": [
      {"measurement": "pIC50", "setting": "[1]", "value": "< 6.00"}
    ]},
    {"smiles": "CSCC[C@H](NC(=O)[C@H](CO)NC(=O)[C@H](CCCNC(=N)N)NC(=O)[C@H](CNC(=O)c1cc2cc(N(C)C)ccc2cc1C(=O)O)NC(C)=O)C(=O)N[C@@H](C)C(=O)N[C@@H](C)C(=O)N[C@@H](C)C(=O)N[C@@H](C)C(=O)N[C@@H](CC(C)C)C(=O)O", "note": "(Ac-[Dap](X2)RSMAAAAL-OH)", "values": [
      {"measurement": "pIC50", "setting": "[2]", "value": 7.57}
    ]},
    {"smiles": "CSCC[C@H](NC(=O)[C@H](CO)NC(=O)[C@H](CCCNC(=N)N)NC(=O)[C@@H](N)CN1C(=O)c2ccc(N(C)C)cc2C1=O)C(=O)N[C@@H](C)C(=O)N[C@@H](C)C(=O)N[C@@H](C)C(=O)N[C@@H](C)C(=O)N[C@@H](CC(C)C)C(=O)O", "note": "(H-[X1]RSMAAAAL-OH)", "values": [
      {"measurement": "pIC50", "setting": "[1]", "value": 8.40},
      {"measurement": "Activity", "setting": "[3]", "value": "Active"},
      {"measurement": "Time", "setting": "[4]", "value": 0.82, "unit": "nanoseconds"},
      {"measurement": "pIC50", "setting": "[2]", "value": 8.40},
      {"measurement": "Activity", "setting": "[5]", "value": 599, "unit": "cps/nM"}
    ]},
    {"smiles": "CSCC[C@H](NC(=O)[C@H](CO)NC(=O)[C@H](CCCN=C(N)N)NC(=O)[C@H](CNC(=O)Cc1ccc(N(C)C)cc1C(=O)O)NC(C)=O)C(=O)N[C@@H](C)C(=O)N[C@@H](C)C(=O)N[C@@H](C)C(=O)N[C@@H](C)C(=O)N[C@@H](CC(C)C)C(=O)O", "note": "(Ac-[Dap](X3)RSMAAAAL-OH)", "values": [
      {"measurement": "pIC50", "setting": "[2]", "value": 7.55}
    ]},
    {"smiles": "CC(C)C[C@H](NC(=O)[C@H](CCCCN)NC(=O)[C@H](CC(C)C)NC(=O)[C@@H](NC(=O)[C@H](CC(N)=O)NC(=O)[C@H](CCC(N)=O)NC(=O)[C@H](CCCCN)NC(=O)[C@@H](NC(=O)[C@H](Cc1ccc(O)cc1)NC(=O)[C@H](CCCCN)NC(=O)[C@@H]1CCCN1C(=O)[C@@H](N)CN1C(=O)c2ccc(N(C)C)cc2C1=O)C(C)C)[C@@H](C)O)C(=O)N[C@@H](C)C(=O)N[C@H](C(=O)O)[C@@H](C)O", "values": [
      {"measurement": "Activity", "setting": "[6]", "value": "Active"},
      {"measurement": "Time", "setting": "[4]", "value": 0.6, "unit": "nanoseconds"},
      {"measurement": "Activity", "setting": "[5]", "value": 578, "unit": "cps/nM"}
    ]}
  ]
}
